Usually IC50 stands for the point on the concentration scale where inhibition reaches its midpoint. Broadly, the pKa is the pH at which an ionisable group is half protonated. A word on the EC50: it is the concentration giving half of the maximal effect. As usually defined, the inhibition is the percentage by which the read-out fell short of the control.

The target of one series is T1, Beta-secretase 2 (Homo sapiens, UniProt Q9Y5Z0).
T1 sequence (Q9Y5Z0 whole entry): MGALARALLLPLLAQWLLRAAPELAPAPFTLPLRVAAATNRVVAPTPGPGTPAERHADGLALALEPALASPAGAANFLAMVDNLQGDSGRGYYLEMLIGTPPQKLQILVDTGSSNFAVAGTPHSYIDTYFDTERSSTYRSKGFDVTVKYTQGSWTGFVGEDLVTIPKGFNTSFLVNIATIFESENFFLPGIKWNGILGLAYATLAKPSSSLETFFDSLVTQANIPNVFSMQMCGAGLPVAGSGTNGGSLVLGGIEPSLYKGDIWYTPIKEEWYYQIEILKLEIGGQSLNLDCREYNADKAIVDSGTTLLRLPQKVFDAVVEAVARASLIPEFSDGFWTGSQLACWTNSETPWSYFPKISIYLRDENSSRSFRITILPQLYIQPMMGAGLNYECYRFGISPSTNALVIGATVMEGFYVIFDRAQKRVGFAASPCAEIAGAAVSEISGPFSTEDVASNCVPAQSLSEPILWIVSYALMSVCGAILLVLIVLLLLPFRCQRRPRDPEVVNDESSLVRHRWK
Briefly: Inhibition of human BACE2 by FRET based peptide cleavage assay.

Series [1] deals with T2, Cathepsin D (Homo sapiens, UniProt P07339). The series is described as follows: Inhibition of human cathepsin D by FRET based peptide cleavage assay.
T2 sequence (P07339 65-162 limits assumed): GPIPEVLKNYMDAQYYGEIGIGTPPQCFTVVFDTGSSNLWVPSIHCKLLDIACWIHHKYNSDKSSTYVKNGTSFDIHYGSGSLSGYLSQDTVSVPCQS
T2 sequence (P07339 169-412 limits assumed): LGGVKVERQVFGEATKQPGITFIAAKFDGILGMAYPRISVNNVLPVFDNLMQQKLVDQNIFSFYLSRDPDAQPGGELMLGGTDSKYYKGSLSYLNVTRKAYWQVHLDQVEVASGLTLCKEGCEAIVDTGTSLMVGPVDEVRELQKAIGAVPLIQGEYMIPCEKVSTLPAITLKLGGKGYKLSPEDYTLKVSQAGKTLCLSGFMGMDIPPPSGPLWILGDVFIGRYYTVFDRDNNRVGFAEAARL
The next series relates to Mus musculus. The series is described as follows: Reduction in amyloid beta 40 level in Tg2576 mouse plasma at 100 mg/kg, po after 8 hrs. The series is classed as functional. The arrangement: scale not given: the % may be the effect or the level left. The method in brief:
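Tg2576 mice received a single acute oral dose. Plasma Aβ40 was measured 8 h after dosing.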

Series [2] is described as follows: Dissociation constant, pKa of the compound. In kind it is physicochemical.
In series [3] the target is T3, Beta-secretase 1 (Homo sapiens, UniProt P56817). The series is described as follows: Inhibition of human BACE1 by FRET based peptide cleavage assay.
T3 sequence (P56817 whole entry): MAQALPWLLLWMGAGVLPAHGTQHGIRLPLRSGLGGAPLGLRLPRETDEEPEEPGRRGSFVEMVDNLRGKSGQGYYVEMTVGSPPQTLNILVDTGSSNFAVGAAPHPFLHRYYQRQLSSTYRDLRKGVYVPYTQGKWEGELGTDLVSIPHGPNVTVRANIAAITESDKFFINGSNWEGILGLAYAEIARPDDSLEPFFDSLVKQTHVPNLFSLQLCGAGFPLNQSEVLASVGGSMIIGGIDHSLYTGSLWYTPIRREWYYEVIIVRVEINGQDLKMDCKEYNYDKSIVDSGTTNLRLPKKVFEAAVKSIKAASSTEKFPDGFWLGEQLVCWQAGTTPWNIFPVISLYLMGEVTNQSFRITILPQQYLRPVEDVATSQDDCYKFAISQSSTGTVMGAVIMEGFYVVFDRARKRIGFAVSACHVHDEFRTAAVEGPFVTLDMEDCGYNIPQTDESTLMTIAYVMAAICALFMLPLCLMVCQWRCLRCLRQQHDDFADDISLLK
For series [4], the target named is T3, Beta-secretase 1. Briefly: Inhibition of BACE1 expressed in CHOK1 cells coexpressing human recombinant wild type APP assessed as blockade of amyloid beta production by ELISA. In kind it is cell-based, CHO-K1.
The species named for the next series is Homo sapiens. Briefly: Selectivity for human BACE1 over human BACE2.
Series [5] deals with T4, Beta-secretase 2 (Homo sapiens) (UniProt Q9Y5Z0).
T4 sequence (whole entry): T1 sequence (Q9Y5Z0 whole entry)
The settings on record: 25 uM.

The nature of series [6]: Inhibition of pepsin by FRET based peptide cleavage assay.
A further series addresses T5, Renin (Homo sapiens, UniProt P00797).
T5 sequence (P00797 whole entry): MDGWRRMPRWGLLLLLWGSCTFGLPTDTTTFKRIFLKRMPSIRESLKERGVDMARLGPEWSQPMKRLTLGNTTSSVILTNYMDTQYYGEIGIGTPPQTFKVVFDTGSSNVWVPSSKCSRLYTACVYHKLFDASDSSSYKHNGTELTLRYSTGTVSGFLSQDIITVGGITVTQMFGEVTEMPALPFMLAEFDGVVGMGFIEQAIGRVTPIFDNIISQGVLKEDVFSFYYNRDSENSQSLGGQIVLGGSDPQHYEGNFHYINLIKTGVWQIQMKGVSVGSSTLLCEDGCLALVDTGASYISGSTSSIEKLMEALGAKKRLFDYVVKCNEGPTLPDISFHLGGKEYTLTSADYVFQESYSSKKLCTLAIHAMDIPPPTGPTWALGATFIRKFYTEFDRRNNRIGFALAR
The series is described as follows: Inhibition of human recombinant renin by FRET based peptide cleavage assay.

The target of series [7] is T2, Cathepsin D. The series is described as follows: Inhibition of human cathepsin D at 100 uM by FRET based peptide cleavage assay.

On to `COc1ccc([C@@]2(c3ccc(F)c(-c4cccnc4F)c3)N=C(N)N(C)C2=O)cc1C`, for which the results for the IC50 at Beta-secretase 2 and at Cathepsin D [1] were 0.81 µM and 0.82 µM, respectively. In addition, the Activity with Mus musculus worked out at 69%.
The compound `NC1=NC(c2ccccc2)(c2ccccc2)C2=NCCCN12` displayed a pKa in series [2] of 7.6.
For `CCc1cc(C2(C34CC5CC(CC(C5)C3)C4)N=C(N)N(C)C2=O)ccc1OC` (stereo not given), the figures for the IC50 against Beta-secretase 1 [3], against Beta-secretase 2 and at Cathepsin D [1] were 0.28 µM, 4.33 µM and 14.1 µM, respectively. Besides, the EC50 on Beta-secretase 1 [4] worked out at 0.76 µM. Also, the Ratio IC50 in the series listed under Homo sapiens came out at 20.
On Cathepsin D [1], `COc1ccc([C@@]2(C34CC5CC(CC(C5)C3)C4)N=C(N)N(C)C2=O)cc1` registered an IC50 of 20.8 µM. This compound also gave an inhibition in series [5] of 50%.
`CN1C(=O)C(c2ccccc2)(c2ccccc2)N=C1N`: the IC50 in series [6] came out at 11.1 µM; on Renin, 9.6 µM. Besides, the pKa in series [2] was determined as 5.7. In addition, the inhibition at Cathepsin D [7] was 36%.
For the compound `COc1ccc(C2(C34CC5CC(CC(C5)C3)C4)N=C(N)N(C)C2=O)cc1OC` (stereo not given), the IC50 against Beta-secretase 1 [3] was found to be 0.27 µM; against Beta-secretase 2, 9.59 µM; at Cathepsin D [1], 36.6 µM. Also, at Beta-secretase 1 [4], the EC50 came out at 0.19 µM. Also, the Ratio IC50 in the series listed under Homo sapiens was found to be 20.

The values are drawn from ChEMBL document CHEMBL1156789, “Design and synthesis of 5,5'-disubstituted aminohydantoins as potent and selective human beta-secretase (BACE1) inhibitors” (J Med Chem, 2010).
